Data as given in ChEMBL document CHEMBL2062453, “Lead optimization through VLAK protocol: new annelated pyrrolo-pyrimidine derivatives as antitumor agents” (2012).

Key:
Format in all cases: functional
[1] = tested on: MOLT-4; test: Cytotoxicity against human MOLT4 cells assessed as cell growth at 10 uM after 48 hrs by SRB assay relative to control; details: MOLT-4, 48 h, read-out: Activity
[2] = tested on: SR; test: Cytotoxicity against human SR cells assessed as cell growth at 10 uM after 48 hrs by SRB assay relative to control; details: read-out: Activity
In short: (§1)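 NCI single-dose primary screen across about 60 human tumour lines. Each line was inoculated and preincubated on microtiter plates, then exposed to one concentration of agent for 48 h. Growth is reported as percent growth (G%) of treated cells versus untreated control cells.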

[3] = tested on: EKVX; test: Cytotoxicity against human EKVX cells assessed as cell growth at 10 uM after 48 hrs by SRB assay relative to control; details: read-out: Activity
In short: (§2)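 NCI primary screen of about 60 human tumour lines. Cells inoculated and preincubated, then a single test concentration added and cultures incubated 48 h. Result given as percent growth (G%) of treated versus untreated control cells.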

[4] = tested on: HOP-92; test: Cytotoxicity against human HOP92 cells assessed as cell growth at 10 uM after 48 hrs by SRB assay relative to control; details: HOP-92, 48 h, read-out: Activity; in short: as §2
[5] = tested on: NCI-H460; test: Cytotoxicity against human NCI-H460 cells assessed as cell growth at 10 uM after 48 hrs by SRB assay relative to control; details: NCI-H460, 48 h, read-out: Activity
[6] = tested on: NCI-H522; test: Cytotoxicity against human NCI-H522 cells assessed as cell growth at 10 uM after 48 hrs by SRB assay relative to control; details: NCI-H522, 48 h, read-out: Activity
[7] = tested on: COLO 205; test: Cytotoxicity against human COLO205 cells assessed as cell growth at 10 uM after 48 hrs by SRB assay relative to control; details: COLO 205, 48 h, read-out: Activity; in short: as §2
[8] = tested on: HCT-15; test: Cytotoxicity against human HCT15 cells assessed as cell growth at 10 uM after 48 hrs by SRB assay relative to control; details: HCT-15, 48 h, read-out: Activity; in short: as §2
[9] = tested on: SF-268; test: Cytotoxicity against human SF268 cells assessed as cell growth at 10 uM after 48 hrs by SRB assay relative to control; details: SF-268, 48 h, read-out: Activity
[10] = tested on: SF-295; test: Cytotoxicity against human SF295 cells assessed as cell growth at 10 uM after 48 hrs by SRB assay relative to control; details: SF-295, 48 h, read-out: Activity
[11] = tested on: SF-539; test: Cytotoxicity against human SF539 cells assessed as cell growth at 10 uM after 48 hrs by SRB assay relative to control; details: SF-539, 48 h, read-out: Activity
[12] = tested on: SNB-19; test: Cytotoxicity against human SNB19 cells assessed as cell growth at 10 uM after 48 hrs by SRB assay relative to control; details: SNB-19, 48 h, read-out: Activity
[13] = tested on: LOX IMVI; test: Cytotoxicity against human LOXIMVI cells assessed as cell growth at 10 uM after 48 hrs by SRB assay relative to control; details: read-out: Activity; in short: as §2
[14] = tested on: M14; test: Cytotoxicity against human M14 cells assessed as cell growth at 10 uM after 48 hrs by SRB assay relative to control; details: M14, 48 h, read-out: Activity; in short: as §2
[15] = tested on: MDA-MB-435; test: Cytotoxicity against human MDA-MB-435 cells assessed as cell growth at 10 uM after 48 hrs by SRB assay relative to control; details: MDA-MB-435, 48 h, read-out: Activity
[16] = tested on: SK-MEL-28; test: Cytotoxicity against human SK-MEL-28 cells assessed as cell growth at 10 uM after 48 hrs by SRB assay relative to control; details: SK-MEL-28, 48 h, read-out: Activity
[17] = tested on: UACC-257; test: Cytotoxicity against human UACC257 cells assessed as cell growth at 10 uM after 48 hrs by SRB assay relative to control; details: UACC-257, 48 h, read-out: Activity; in short: as §1
[18] = tested on: IGROV-1; test: Cytotoxicity against human IGROV1 cells assessed as cell growth at 10 uM after 48 hrs by SRB assay relative to control; details: IGROV-1, 48 h, read-out: Activity; in short: as §2
[19] = tested on: OVCAR-3; test: Cytotoxicity against human OVCAR3 cells assessed as cell growth at 10 uM after 48 hrs by SRB assay relative to control; details: OVCAR-3, 48 h, read-out: Activity
[20] = tested on: OVCAR-5; test: Cytotoxicity against human OVCAR5 cells assessed as cell growth at 10 uM after 48 hrs by SRB assay relative to control; details: OVCAR-5, 48 h, read-out: Activity
[21] = tested on: OVCAR-8; test: Cytotoxicity against human OVCAR8 cells assessed as cell growth at 10 uM after 48 hrs by SRB assay relative to control; details: OVCAR-8, 48 h, read-out: Activity
[22] = tested on: 786-0; test: Cytotoxicity against human 786-0 cells assessed as cell growth at 10 uM after 48 hrs by SRB assay relative to control; details: 786-0, 48 h, read-out: Activity; in short: as §2
[23] = tested on: A498; test: Cytotoxicity against human A498 cells assessed as cell growth at 10 uM after 48 hrs by SRB assay relative to control; details: A498, 48 h, read-out: Activity; in short: as §2
[24] = tested on: ACHN; test: Cytotoxicity against human ACHN cells assessed as cell growth at 10 uM after 48 hrs by SRB assay relative to control; details: read-out: Activity; in short: as §2
[25] = tested on: CAKI-1; test: Cytotoxicity against human Caki1 cells assessed as cell growth at 10 uM after 48 hrs by SRB assay relative to control; details: CAKI-1, 48 h, read-out: Activity; in short: as §2
[26] = tested on: SN12C; test: Cytotoxicity against human SN12C cells assessed as cell growth at 10 uM after 48 hrs by SRB assay relative to control; details: read-out: Activity
[27] = tested on: TK-10; test: Cytotoxicity against human TK10 cells assessed as cell growth at 10 uM after 48 hrs by SRB assay relative to control; details: TK-10, 48 h, read-out: Activity; in short: as §1
[28] = tested on: UO-31; test: Cytotoxicity against human UO31 cells assessed as cell growth at 10 uM after 48 hrs by SRB assay relative to control; details: UO-31, 48 h, read-out: Activity; in short: as §1
[29] = tested on: PC-3; test: Cytotoxicity against human PC3 cells assessed as cell growth at 10 uM after 48 hrs by SRB assay relative to control; details: PC-3, 48 h, read-out: Activity
[30] = tested on: DU-145; test: Cytotoxicity against human DU145 cells assessed as cell growth at 10 uM after 48 hrs by SRB assay relative to control; details: DU-145, 48 h, read-out: Activity; in short: as §2
[31] = tested on: MDA-MB-231; test: Cytotoxicity against human MDA-MB-231 cells assessed as cell growth at 10 uM after 48 hrs by SRB assay relative to control; details: MDA-MB-231, 48 h, read-out: Activity; in short: as §2
[32] = tested on: Hs-578T; test: Cytotoxicity against human Hs578T cells assessed as cell growth at 10 uM after 48 hrs by SRB assay relative to control; details: read-out: Activity; in short: as §2
[33] = tested on: BT-549; test: Cytotoxicity against human BT549 cells assessed as cell growth at 10 uM after 48 hrs by SRB assay relative to control; details: BT-549, 48 h, read-out: Activity; in short: as §2
[34] = tested on: T47D; test: Cytotoxicity against human T47D cells assessed as cell growth at 10 uM after 48 hrs by SRB assay relative to control; details: read-out: Activity; in short: as §1

| SMILES | growth at 10 µM [1] [%] | growth at 10 µM [2] [%] | growth at 10 µM [3] [%] | growth at 10 µM [4] [%] | growth at 10 µM [5] [%] | growth at 10 µM [6] [%] | growth at 10 µM [7] [%] | growth at 10 µM [8] [%] | growth at 10 µM [9] [%] | growth at 10 µM [10] [%] | growth at 10 µM [11] [%] | growth at 10 µM [12] [%] | growth at 10 µM [13] [%] | growth at 10 µM [14] [%] | growth at 10 µM [15] [%] | growth at 10 µM [16] [%] | growth at 10 µM [17] [%] | growth at 10 µM [18] [%] | growth at 10 µM [19] [%] | growth at 10 µM [20] [%] | other results |
| --- | --- | --- | --- | --- | --- | --- | --- | --- | --- | --- | --- | --- | --- | --- | --- | --- | --- | --- | --- | --- | --- |
| CCOC(=O)CCCn1c2c(c(C)c1-c1ccccc1)C1=NC(=O)CN1C(SC)=N2 | 77 | 94 | 97 | 80 | 94 | 92 | 129 | 114 | 105 | 98 | 84 | 106 | 93 | 107 | 111 | 100 | 113 | 105 | 110 | 111 | growth at 10 µM [21]: 99%; growth at 10 µM [22]: 100%; growth at 10 µM [23]: 118%; growth at 10 µM [24]: 112%; growth at 10 µM [25]: 100%; growth at 10 µM [26]: 127%; growth at 10 µM [27]: 123%; growth at 10 µM [28]: 85%; growth at 10 µM [29]: 93%; growth at 10 µM [30]: 109%; growth at 10 µM [31]: 130%; growth at 10 µM [32]: 112%; growth at 10 µM [33]: 107%; growth at 10 µM [34]: 88% |
| COC(=O)C(Cc1cnc[nH]1)NC(=O)CCCn1c(C)c(C)c2c1N=C(SC)N1CC(=O)N=C21 (configuration not stated) | 98 | 118 | 95 | 92 | 99 | 90 | 118 | 105 | 106 | 112 | 91 | 94 | 92 | 106 | 102 | 113 | 107 | 95 | 121 | 106 | growth at 10 µM [21]: 103%; growth at 10 µM [22]: 104%; growth at 10 µM [23]: 101%; growth at 10 µM [24]: 113%; growth at 10 µM [25]: 102%; growth at 10 µM [26]: 107%; growth at 10 µM [27]: 111%; growth at 10 µM [28]: 96%; growth at 10 µM [29]: 88%; growth at 10 µM [30]: 113%; growth at 10 µM [31]: 112%; growth at 10 µM [32]: 107%; growth at 10 µM [33]: 107%; growth at 10 µM [34]: 104% |
| CSC1=Nc2c(c(C)c(C)n2CCCC(=O)NCCc2cnc[nH]2)C2=NC(=O)CN12 | 97 | 126 | 99 | 91 | 101 | 83 | 132 | 109 | 130 | 106 | 97 | 102 | 102 | 102 | 116 | 113 | 114 | 94 | 165 | 116 | growth at 10 µM [21]: 108%; growth at 10 µM [22]: 110%; growth at 10 µM [23]: 107%; growth at 10 µM [24]: 112%; growth at 10 µM [25]: 111%; growth at 10 µM [26]: 100%; growth at 10 µM [27]: 139%; growth at 10 µM [28]: 85%; growth at 10 µM [29]: 100%; growth at 10 µM [30]: 149%; growth at 10 µM [31]: 110%; growth at 10 µM [32]: 117%; growth at 10 µM [33]: 120%; growth at 10 µM [34]: 101% |
